From PMC10238246 (Medicinal Chemistry Research, 2023) come the findings set out here.

In one data set the test system is mouse formalin model. Briefly: mouse formalin model of acute and persistent pain. The class given is in vivo. Conditions: 200 mg/kg i.p., positive control. An outline of the steps:
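Mouse formalin model: test compounds given s.c. (10, 30, 60 mg/kg) or i.p. (30 mg/kg) to maximise exposure. The positive control was a reference analgesic at 200 mg/kg i.p. Formalin-induced flinches were counted over 65 min. Plasma and brain levels were sampled at study end (~90 min post-dose), and free plasma level was estimated from plasma protein binding.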

A further data set deals with mouse rotarod assay. Briefly: mouse rotarod assay. The data set is classed as in vivo. The settings on record: dose of 200 mg/kg. (In the rotarod test animals must keep their balance on a rotating rod.)

The structures appear in SMILES notation.

For `NCC1(CC(=O)O)CCCCC1` [Gabapentin], the “efficacy in the formalin model (number of flinches)” value with mouse formalin model was “Efficacy was seen”. Besides, the behavioral side effects entry with mouse rotarod assay is given as “behavioral side effects (i.e., sedation)”.
